Data taken from article PMC12814486 (Bioorganic & medicinal chemistry, 2025).
In brackets after ≈: the same amount, converted by molar mass.

Columns and labels:
[1] = Microsomal stability assay in liver microsomes; type: in vitro ADME; details: human, pH 7.4
Summary of the method: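 Test compound was taken from a 1 mM DMSO stock. It was preincubated 5 min at 37 °C with liver microsomes in 0.1 M phosphate buffer, pH 7.4. Reaction was started with an NADPH regenerating system (glucose-6-phosphate, NADPH, glucose-6-phosphate dehydrogenase, MgCl2) and quenched with methanol at 0, 10, 20, 30 and 60 min. Samples were centrifuged and read by LC-MS SIM as peak area ratio to internal standard. k = negative slope of ln ratio vs time; CLint = k/P (P = protein concentration). Duplicates or triplicates were averaged.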

rat sEH = molecular target: T1, rat sEH (Rattus norvegicus, UniProt P80299); assay: sEH inhibition assay; type: biochemical
T1 sequence (P80299 1-554): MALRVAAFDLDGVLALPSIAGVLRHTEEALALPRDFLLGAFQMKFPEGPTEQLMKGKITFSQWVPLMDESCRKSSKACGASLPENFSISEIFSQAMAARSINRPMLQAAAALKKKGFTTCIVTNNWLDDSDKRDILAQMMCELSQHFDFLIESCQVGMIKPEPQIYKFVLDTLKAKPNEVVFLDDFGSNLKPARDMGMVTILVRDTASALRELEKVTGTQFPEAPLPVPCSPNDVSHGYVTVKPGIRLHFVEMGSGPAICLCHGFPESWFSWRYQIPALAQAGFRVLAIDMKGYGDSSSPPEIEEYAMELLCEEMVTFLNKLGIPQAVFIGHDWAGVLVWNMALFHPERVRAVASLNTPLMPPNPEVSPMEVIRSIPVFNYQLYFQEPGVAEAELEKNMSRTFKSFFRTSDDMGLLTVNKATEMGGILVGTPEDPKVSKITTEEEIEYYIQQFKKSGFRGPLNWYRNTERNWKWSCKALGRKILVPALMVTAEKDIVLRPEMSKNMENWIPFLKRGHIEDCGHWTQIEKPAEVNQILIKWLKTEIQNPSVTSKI

Solubility assay = type: physicochemical; details: sodium phosphate buffer, pH 7.4, aqueous buffer, kinetic from dmso stock
Nociceptin (NOP) = Nociceptin (NOP) (Homo sapiens, UniProt P41146); assay: NIMH PDSP binding screen; details: read-out: Inhibition (%) Nociceptin (NOP)
Nociceptin (NOP), sequence (P41146 whole entry): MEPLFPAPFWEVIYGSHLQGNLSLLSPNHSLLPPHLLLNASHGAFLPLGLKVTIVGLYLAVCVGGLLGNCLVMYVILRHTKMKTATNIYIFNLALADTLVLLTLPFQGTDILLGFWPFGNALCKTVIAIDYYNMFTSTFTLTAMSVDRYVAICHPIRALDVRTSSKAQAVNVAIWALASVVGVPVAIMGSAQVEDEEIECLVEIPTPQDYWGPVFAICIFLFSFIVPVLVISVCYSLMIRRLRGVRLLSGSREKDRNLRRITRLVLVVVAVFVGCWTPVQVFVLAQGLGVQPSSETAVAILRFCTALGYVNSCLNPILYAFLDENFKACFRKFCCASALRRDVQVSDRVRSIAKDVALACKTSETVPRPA

5-HT2C = molecular target: T2, 5-HT2C (Homo sapiens, UniProt P28335); assay: NIMH PDSP binding screen; details: read-out: Inhibition (%) 5-HT2C
T2 sequence (P28335 33-458): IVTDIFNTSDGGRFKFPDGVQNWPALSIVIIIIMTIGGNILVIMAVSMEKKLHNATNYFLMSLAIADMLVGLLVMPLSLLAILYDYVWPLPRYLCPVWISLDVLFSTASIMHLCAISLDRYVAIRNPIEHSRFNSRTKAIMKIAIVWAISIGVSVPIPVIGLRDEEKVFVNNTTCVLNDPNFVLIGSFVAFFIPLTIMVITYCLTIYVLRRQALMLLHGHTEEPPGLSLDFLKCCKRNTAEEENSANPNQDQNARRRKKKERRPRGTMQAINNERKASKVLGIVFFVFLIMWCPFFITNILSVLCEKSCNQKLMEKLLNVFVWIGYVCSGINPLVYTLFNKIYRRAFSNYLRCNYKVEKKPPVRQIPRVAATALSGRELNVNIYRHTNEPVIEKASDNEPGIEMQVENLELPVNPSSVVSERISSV

5-HT1D = 5-HT1D (Homo sapiens, UniProt P28221); assay: NIMH PDSP binding screen; details: read-out: Inhibition (%) 5-HT1D
5-HT1D, sequence (P28221 whole entry, species assumed): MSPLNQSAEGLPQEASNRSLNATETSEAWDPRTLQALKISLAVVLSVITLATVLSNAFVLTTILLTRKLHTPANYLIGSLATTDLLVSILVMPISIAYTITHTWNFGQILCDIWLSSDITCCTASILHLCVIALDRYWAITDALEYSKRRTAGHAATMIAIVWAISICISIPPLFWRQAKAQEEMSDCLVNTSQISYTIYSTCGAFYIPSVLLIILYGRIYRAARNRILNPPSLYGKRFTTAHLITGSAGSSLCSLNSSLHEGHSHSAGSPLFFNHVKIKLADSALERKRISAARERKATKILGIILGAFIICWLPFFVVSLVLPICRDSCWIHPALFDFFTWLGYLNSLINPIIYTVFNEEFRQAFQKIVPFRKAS

5-HT2A = 5-HT2A (Homo sapiens, UniProt P28223); assay: NIMH PDSP binding screen; details: read-out: Inhibition (%) 5-HT2A
5-HT2A, sequence (P28223 whole entry, species assumed): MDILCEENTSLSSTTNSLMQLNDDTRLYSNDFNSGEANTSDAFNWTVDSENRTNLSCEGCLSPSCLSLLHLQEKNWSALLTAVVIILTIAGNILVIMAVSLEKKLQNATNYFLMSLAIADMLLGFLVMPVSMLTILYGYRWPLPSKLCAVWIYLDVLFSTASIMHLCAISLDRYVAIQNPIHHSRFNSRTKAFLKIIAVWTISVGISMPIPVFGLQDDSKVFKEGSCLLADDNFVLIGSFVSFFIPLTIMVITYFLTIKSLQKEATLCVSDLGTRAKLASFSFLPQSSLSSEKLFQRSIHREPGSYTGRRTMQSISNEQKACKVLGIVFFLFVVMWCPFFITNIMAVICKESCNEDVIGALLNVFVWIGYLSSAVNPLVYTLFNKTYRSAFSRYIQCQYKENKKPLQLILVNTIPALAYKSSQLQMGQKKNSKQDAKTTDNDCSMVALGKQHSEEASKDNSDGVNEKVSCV

5-HT1A = molecular target: T3, 5-HT1A (Homo sapiens, UniProt P08908); assay: NIMH PDSP binding screen; details: read-out: Inhibition (%) 5-HT1A
T3 sequence (P08908 1-422): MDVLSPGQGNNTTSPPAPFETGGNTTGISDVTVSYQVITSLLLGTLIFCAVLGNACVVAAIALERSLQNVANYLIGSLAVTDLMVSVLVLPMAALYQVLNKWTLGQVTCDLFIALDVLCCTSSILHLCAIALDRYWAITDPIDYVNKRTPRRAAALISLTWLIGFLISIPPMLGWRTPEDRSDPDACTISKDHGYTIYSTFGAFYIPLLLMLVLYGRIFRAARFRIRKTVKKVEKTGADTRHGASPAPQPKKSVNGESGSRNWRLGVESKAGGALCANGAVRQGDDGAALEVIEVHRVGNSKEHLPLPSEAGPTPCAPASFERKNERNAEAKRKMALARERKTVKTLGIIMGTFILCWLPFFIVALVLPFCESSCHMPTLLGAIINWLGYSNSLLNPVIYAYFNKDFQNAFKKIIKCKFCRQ

O=C(Nc1ccc(-c2cnc3ccccc3n2)cc1)C1CCN(S(=O)(=O)c2ccccc2Cl)CC1 [Compound 4m, 1-((2-chlorophenyl)sulfonyl)-N-(4-(quinoxalin-2-yl)phenyl)piperidine-4-carboxamide]
half-life at 1 µM [1]: > 60 min
microsomal CLint at 1 µM [1]: 22.5 µL/min/mg
IC50 (rat sEH): 0.3 nM
solubility (Solubility assay): 31 to 63 µM (≈ 15.7 to 31.9 µg/mL)
inhibition at 10 µM (Nociceptin (NOP)): -5.22 ± 3.98%
inhibition at 10 µM (5-HT2C): -18.2 ± 3.45%
inhibition at 10 µM (5-HT1D): -8.07 ± 3.46%
inhibition at 10 µM (5-HT2A): 1.96 ± 1.88%
inhibition at 10 µM (5-HT1A): -18 ± 14.6%
